Laboratory results reported in ChEMBL document CHEMBL1127020, “3-Quinolinecarboxamides. A series of novel orally-active antiherpetic agents” (1993).
≈ marks a conversion by molar mass, not a printed value. Calls of active or inactive are those of the source. The calls are words filed in the database; no cut-off is given here.

How the values were obtained:
Vero [1] = assay: (§1) In vitro minimum inhibitory concentration against herpes simplex virus-2 (HSV-2) by plaque-reduction assay in vero cells; assay type: functional, cell-based; details: Chlorocebus sabaeus
In short: (§2)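 Vero monolayers (2 days old, confluent; Hank's MEM + 5% inactivated FCS, 37 °C, 2% CO2) infected with ~80 PFU; after 1-h adsorption, overlay of M199/5% FCS with 1:150 human immune serum globulin plus serial 2-fold compound dilutions (1:200 from DMSO). 3 d incubation, glutaraldehyde fix, crystal violet stain, plaque count. MIC = lowest concentration giving 50% plaque reduction; mean of ≥2 experiments.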

Human alphaherpesvirus 2 [2] = assay: In vitro maximum tolerated level against herpes simplex virus-2 (HSV-2) by plaque-reduction assay in vero cells; assay type: functional
Mus musculus = assay: Tested in vivo for minimum effective dose against herpes simplex virus-2 (HSV-2) by oral administration in female mice;not active; assay type: functional, organism-based
In short: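 Swiss female ICR mice (13–15 g) infected intravaginally with HSV-2 (Curtis) at a dose set for 80% mortality. Compound suspended in 1% gum tragacanth/2% Tween 80, given intragastrically at serial 2-fold doses, 20 mice per dose, 2 h before infection then twice daily for 5 d. Mortality followed 14 d; MED = lowest dose with survival differing from placebo (Mantel-Cox, Breslow).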

Human alphaherpesvirus 2 [3] = assay: In vivo maximum tolerated dose against herpes simplex virus-2 (HSV-2) by oral administration in female mice; assay type: functional
Human alphaherpesvirus 2 [4] = assay: as §1; assay type: functional
Human alphaherpesvirus 2 [5] = assay: Minimum effective dose against herpes simplex virus-2 (HSV-2) by oral administration in female mice.; assay type: functional; details: Human alphaherpesvirus 2, po; read-out: MED
Vero [6] = assay: Tested in vitro for minimum inhibitory concentration against herpes simplex virus-1 (HSV-1) 1142 strain by plaque-reduction assay in vero cells; assay type: functional; details: Chlorocebus sabaeus; in short: as §2
Vero [7] = assay: Tested in vitro for minimum inhibitory concentration against herpes simplex virus-1 (HSV-1) 2992 strain by plaque-reduction assay in vero cells; assay type: functional; details: Chlorocebus sabaeus; in short: as §2
Vero [8] = assay: Tested in vitro for minimum inhibitory concentration against herpes simplex virus-1 (HSV-1) F strain by plaque-reduction assay in vero cells; assay type: functional; details: Chlorocebus sabaeus; in short: as §2
Vero [9] = assay: Tested in vitro for minimum inhibitory concentration against herpes simplex virus-1 (HSV-1) KOS strain by plaque-reduction assay in vero cells; assay type: functional; details: Chlorocebus sabaeus; in short: as §2
Vero [10] = assay: Tested in vitro for minimum inhibitory concentration against herpes simplex virus-1 (HSV-1) KOS, ACG strain by plaque-reduction assay in vero cells; assay type: functional; details: Chlorocebus sabaeus; in short: as §2
Vero [11] = assay: Tested in vitro for minimum inhibitory concentration against herpes simplex virus-2 (HSV-2) 2011 strain by plaque-reduction assay in vero cells; assay type: functional; details: Chlorocebus sabaeus; in short: as §2
Vero [12] = assay: Tested in vitro for minimum inhibitory concentration against herpes simplex virus-2 (HSV-2) 2115 strain by plaque-reduction assay in vero cells; assay type: functional; details: Chlorocebus sabaeus; in short: as §2
Vero [13] = assay: Tested in vitro for minimum inhibitory concentration against herpes simplex virus-2 (HSV-2) curtis strain by plaque-reduction assay in vero cells; assay type: functional; details: Chlorocebus sabaeus; in short: as §2
Vero [14] = assay: Tested in vitro for minimum inhibitory concentration against herpes simplex virus-2 (HSV-2) by plaque-reduction assay in vero cells; not active; assay type: functional, cell-based; details: Chlorocebus sabaeus; in short: as §2
Vero [15] = assay: Tested in vitro for minimum inhibitory concentration against herpes simplex virus-2 (HSV-2) 2011 strain by plaque-reduction assay in vero cells; details: Chlorocebus sabaeus

Structure (SMILES) | MTL (Human alphaherpesvirus 2 [2]) | MTD (Human alphaherpesvirus 2 [3]) | MIC (Human alphaherpesvirus 2 [4]) | minimal effective dose (Human alphaherpesvirus 2 [5]) | further results
CCn1cc(C(=O)NNC)c(=O)c2ccc(-c3ccncc3)cc21 | 25 µg/mL |  |  |  | MIC (Vero [1]): inactive
CCn1cc(C(=O)NN)c(=O)c2ccc(-c3ccncc3)cc21 | 50 µg/mL | 100 mg/kg | 38 µg/mL (≈ 123 µM) |  | MED (Mus musculus): inactive
CCn1cc(C(=O)NO)c(=O)c2ccc(-c3ccncc3)cc21 | 25 µg/mL | 100 mg/kg | 6.8 µg/mL (≈ 22 µM) |  | MED (Mus musculus): inactive
NC(=O)c1cn(-c2ccc(F)cc2)c2cc(-c3cc[n+]([O-])cc3)ccc2c1=O | >12.5 µg/mL | 100 mg/kg |  | 25 mg/kg | MIC (Vero [1]): inactive
Nc1nc2c(ncn2COCCO)c(=O)[nH]1 [ACYCLOVIR] | >200 µg/mL | >200 mg/kg | 1.3 µg/mL (≈ 5.77 µM) | 12 mg/kg | MIC (Vero [6]): 7.8 µg/mL (≈ 34.6 µM); MIC (Vero [7]): 11 µg/mL (≈ 48.8 µM); MIC (Vero [8]): 0.29 µg/mL (≈ 1.29 µM); MIC (Vero [9]): 0.14 µg/mL (≈ 0.622 µM); MIC (Vero [10]): 43 µg/mL (≈ 191 µM); MIC (Vero [11]): 43 µg/mL (≈ 191 µM); MIC (Vero [12]): 77 µg/mL (≈ 342 µM); MIC (Vero [13]): 1.3 µg/mL (≈ 5.77 µM)
CCn1cc(C(=O)N(C)O)c(=O)c2ccc(-c3ccncc3)cc21 | 50 µg/mL |  |  |  | MIC (Vero [14]): inactive
NC(=O)c1cn(-c2ccc(F)cc2)c2cc(-c3ccncc3)ccc2c1=O | 6.25 µg/mL | 50 mg/kg | 0.24 µg/mL (≈ 0.668 µM) | 25 mg/kg | MIC (Vero [6]): 0.18 µg/mL (≈ 0.501 µM); MIC (Vero [7]): 0.24 µg/mL (≈ 0.668 µM); MIC (Vero [8]): 0.13 µg/mL (≈ 0.362 µM); MIC (Vero [9]): 0.23 µg/mL (≈ 0.64 µM); MIC (Vero [10]): 0.32 µg/mL (≈ 0.89 µM); MIC (Vero [12]): 0.13 µg/mL (≈ 0.362 µM); MIC (Vero [13]): 0.24 µg/mL (≈ 0.668 µM); MIC (Vero [15]): 0.15 µg/mL (≈ 0.417 µM)
NC(=O)c1c(N)n(-c2ccc(F)cc2)c2cc(-c3ccncc3)ccc2c1=O | >100 µg/mL | 50 mg/kg | 0.33 µg/mL (≈ 0.881 µM) | 50 mg/kg | 
